Laboratory results reported in ChEMBL document CHEMBL4513216, “Probing the Open Global Health Chemical Diversity Library for Multistage-Active Starting Points for Next-Generation Antimalarials” (ACS Infect Dis, 2020).

Test: Toxicity liver stage against HepG2, at 10uM
Type: cell-based
Set-up: test concentration 10 uM, cell line HepG2-A16-CD81EGFP
Conditions: human, HepG2-A16-CD81EGFP cells; read-out: INHIBITION
Summary of the method: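 Uninfected HepG2-A16-CD81EGFP cells, 3 × 10^3 per well, 1536-well, plated on prespotted compound at 10 μM final, parasite-free screening media added to match infected plates; puromycin 10 μM positive, DMSO 0.5% negative; run in parallel with 48 h PbLuc assay at 37 °C, 5% CO2; viability by CellTiter-Glo luminescence, normalized to controls.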

| SMILES | cytotoxicity at 10 µM |
| --- | --- |
| CCOCCCNC(=O)C(NC(=O)Cc1cccs1)c1ccc(C)cc1 (centres undefined) | 13.2% |
| CN(Cc1cc(C[C@@H]2C[C@H](N)C2(C)C)no1)c1ccccc1 | -1.8% |
| c1ccc(CNC[C@H]2COCc3nc4cccnc4n32)cc1 | -1.84% |
| CN(C)CCCNC(=O)c1cc(-c2ccc3c(c2)CCO3)n[nH]1 | -12.8% |
| O=C(CCc1ccccc1)NCC1CCN(Cc2ccccc2)CC1 | -6.29% |
| N#Cc1ccc(OC2CCN(C(=O)c3cncc(Br)c3)CC2)nc1 | 3.05% |
| Cc1nnc([C@H]2C[C@H]3OCC[C@H]3N(S(=O)(=O)N(C)C)C2)o1 | -8.44% |
| COc1ccc(N2CCOCC3(CCCN(c4cnccn4)C3)C2)cc1 (centres undefined) | 4.29% |
| CCc1ccc(C(O)CN2CCN(c3cccc(OC)c3)CC2)cc1 (centres undefined) | 11.2% |
| c1ccc(-c2nnc3sc(CCN4CCCC4)nn23)cc1 | 6.04% |
| Oc1nnc(-c2cccs2)c2sc(N3CCCCC3)nc12 | 7.52% |
| Cn1ncc2c1NC(=O)CC2c1ccccc1Cl (centres undefined) | 55.7% |
| Cc1csc2c(C3CCN(CCOc4ccccc4F)CC3)nc(C)n12 | 5.89% |
| CN(C)c1cc(C2CCCN(S(=O)(=O)C3CCCC3)C2)ccn1 (centres undefined) | -20.8% |
| Cn1nccc1CCC(=O)N1CCC(c2cnccn2)CC1 | -21.7% |
| O=C(NCCCO)Nc1cnc2cc(Cl)ccc2c1O | 2.05% |
| Oc1nc(N2CCOCC2)nc2c1CCN(Cc1cccc(F)c1)CC2 | -8.08% |
| NC(=O)C1(CCCc2ccccn2)CCCN(Cc2ccncc2)C1 (centres undefined) | -4.8% |
| Cc1cc(C)c2cc(CNCc3ccc(C)o3)c3nn(C)c(=O)n3c2c1 | -1.83% |
| Cc1nc(C)c(C(=O)Nc2cnn(CC(=O)NC3CCCC3)c2)s1 | -3.33% |
| O=C(N[C@@H]1CN(CCc2ccc(F)cc2)C[C@H]1O)c1cscn1 | -3.08% |
| COc1ccc(CN2CCC(c3nnc(-c4scnc4C)o3)CC2)cc1 | -5.03% |

| SMILES | cytotoxicity at 10 µM |
| --- | --- |
| CN(C)[C@@H]1CN(C(=O)COc2cccc(F)c2)C[C@H]1O | -10.4% |
| CN(CCCOc1ccccc1)C(=O)c1csc(-c2nnc[nH]2)n1 | 10.4% |
| N#CCCn1cnc2c(F)cc(Br)cc2c1=O | 0.997% |
| O=C(CCn1cncn1)NCC1CCOC1 (centres undefined) | -43.4% |
| Cc1cc(C)n(CCN2CCC(N(C)Cc3nnc(C)n3C)C2)n1 (centres undefined) | 2.35% |
| CN(C)C1(CNC(=O)c2c(O)cc(Cl)cc2Cl)CCOCC1 | -9.46% |
| CCN(CC)S(=O)(=O)c1ccc(CNC(=O)N2CCCCCC2)cc1 | -2.9% |
| O=C(CN1CCOCC1)N1CCN(C2CCc3ccc(F)cc32)CC1 (centres undefined) | 6.24% |
| CC(CCN1CCCC1=O)NCc1cnc(C2CCC2)s1 (centres undefined) | -0.743% |
| COc1ccc(CCCC(=O)N2CCCC(n3cncn3)C2)cc1 (centres undefined) | -6.96% |
| c1ccc2sc(N3CCCC(Cn4cncn4)C3)nc2c1 (centres undefined) | -40.1% |
| CC(C)n1nc2c(cc1=O)CN(Cc1nc(-c3ccco3)no1)CC2 | 2.35% |
| OCC1CCN(c2ccc(NCc3ccsc3)nc2)CC1 | 8.94% |
| Clc1cccc(C(CNCc2ccccn2)N2CCOCC2)c1 (centres undefined) | -12% |
| N#Cc1ccc(S(=O)(=O)NC(=O)c2csc(-c3ccco3)n2)cc1 | -8.17% |
| COc1ncccc1CNc1snc(Cl)c1C#N | 10.2% |
| CCN(CC1CN(Cc2ccn(C(C)C)n2)CCO1)c1cccnn1 (centres undefined) | 5.06% |
| CCN(CC1CCCO1)C(=O)Nc1cccc(N2CCOCC2)c1 (centres undefined) | 8.44% |
| CCOCCN1CCN(Cc2nc(C)no2)CC1CC (centres undefined) | 13.1% |
| CC(C)c1noc(CN(Cc2ccccc2)C2CC2)n1 | 0.563% |
| Cc1cc(NCc2ccccc2CN2CCCCC2)n2ncnc2n1 | -1.86% |
| O=C(Nc1nnc(C2CC2)s1)NC1CCOc2ccccc21 (centres undefined) | 24.2% |

| SMILES | cytotoxicity at 10 µM |
| --- | --- |
| Cc1cc2cc(CNC3CCN(CC(=O)N(C)C)CC3)oc2cc1C | -5.95% |
| CCc1ncc(C(=O)N2CCn3c(CC)nnc3C2)s1 | 1.03% |
| O=C(NCCCNC(=O)C1CCC1)NCCn1cccc1 | 0.215% |
| CC(C)c1nc(S(=O)(=O)N(C)c2ccc(F)cc2)c[nH]1 | -0.131% |
| OCC(O)CSCc1ccc(Cl)cc1Cl (centres undefined) | -148% |
| Cn1ccnc1CN(CCCO)CC(F)(F)F | 5.68% |
| CC(NC(=O)Nc1nccs1)c1cccnc1 (centres undefined) | -8.81% |
| COc1cc2c(c(OC)c1OC)CCN(CCN1CCCCC1)CC2 | -15.7% |
| CC1COCCN1Cc1nc(Cc2ccccc2)no1 (centres undefined) | 5.17% |
| COCCOCC(=O)Nc1ccnn1-c1ccc(Cl)cc1 | -11.6% |
| Cc1nnc(CN2CCCC2c2ccsc2)o1 (centres undefined) | 3.22% |
| NC(=O)CNC(=O)c1ccc(CNCc2ccc(F)cc2F)cc1 | -43.4% |
| CC(C)N(Cc1ccc(C#N)cc1)C(=O)Nc1ccccn1 | -0.518% |
| OC1CCN(Cc2ccc(CNc3ccc(Cl)cn3)cc2)CC1 | 0.313% |
| O=C(CN1CCOCC1CC(=O)c1ccco1)NCc1ccccn1 (centres undefined) | -4.92% |
| Cn1nc(C(C)(C)C)cc1NC(=O)Cn1ccccc1=O | -10.5% |
| CC(=O)NCc1nnn2c1CN(c1ncccn1)CCC2 | -107% |
| NC(=O)[C@H]1CCCN(c2nccc(-c3c[nH]nc3-c3cccnc3)n2)C1 | -5.89% |
| COc1cccc(OC)c1-c1ccnc2cc(CC(=O)NC(C)C)nn12 | -8.05% |
| CC(C)[C@H](NS(C)(=O)=O)C(=O)NCc1cc(-c2ccco2)nn1C | -10.5% |
| Cc1nccn1-c1ccc(NC(=O)C2CCCN2Cc2ccoc2)cc1 (centres undefined) | 0.184% |
| OC[C@@H]1CCCN1Cc1cn(C2CCN(C3CCCC3)CC2)nn1 | -3.73% |

| SMILES | cytotoxicity at 10 µM |
| --- | --- |
| CC(C)(C)c1nc(CN(Cc2cccnc2)C2CN3CCC2CC3)no1 (centres undefined) | -4.09% |
| COc1ccc2[nH]c3c(c2c1)CN(c1cc(NCCO)nc(N)n1)CC3 | 8.75% |
| CSCC[C@@H](CO)Nc1ccc(-c2nc(C3CC3)no2)cn1 | 0.957% |
| CN1CCCN(c2cnn(Cc3ccncc3)c(=O)c2)CC1 | 6.75% |
| COCc1cc(N2CCN(c3ccc(Cl)cn3)CC2)n2nccc2n1 | 8.89% |
| Oc1cc(CN2CCCCC2c2cccnc2)nc2c(F)cccc12 (centres undefined) | -6.88% |
| CC(=O)N1CCC(C(=O)N2CCOC(CC3CCCCC3)C2)CC1 (centres undefined) | -13.7% |
| CCC(CC)NCC(C)Oc1cccnc1 (centres undefined) | 8.26% |
| CN(CC(=O)N1CCOC(CCc2ccccc2)C1)Cc1ccccn1 (centres undefined) | -1.83% |
| Cc1ccc(CN2CCC3(CCCN(Cc4ccc(F)c(F)c4)C3)C2)o1 (centres undefined) | 9.39% |
| COc1cccc(OCCc2nc3c(cc2C(N)=O)CCC3)c1 | 7.32% |
| COc1ccc(C(=O)N2C[C@@H](NC(=O)N(C)C)[C@H](C(C)C)C2)c(OC)n1 | 3.6% |
| Cc1cc(C(=O)N2CCCC3(CNC(=O)O3)C2)c2c(C)nn(C)c2n1 (centres undefined) | 10.8% |
| CCNc1cc2c(nn1)CCN(C(=O)c1ccnc(-n3ccnc3)c1)C2 | -3.01% |
| Cc1cnn(CCNCC(O)COc2ccc(F)cc2)c1 (centres undefined) | -1.76% |
| NC(=O)CN1CCCN(C(=O)Cc2ccc(Br)cc2)CC1 | -6.58% |
| CC(C)(O)CN1CCN(C(=O)c2sccc2C#N)CC1 | -7.3% |
| O=C(CCNC(=O)c1ccoc1)Nc1cc(F)cc(F)c1 | -7.41% |
| Cc1noc(C)c1CN1CCc2nn(C(C)C)c(=O)cc2C1 | -8.87% |
| COC(C(=O)N1CCCN(Cc2cscn2)CC1)c1ccccc1 (centres undefined) | -8.34% |
| c1c(CN2CCCC2)nc2n1CCN(C1CCOCC1)C2 | 0.641% |
| CS(=O)(=O)N1CC[C@H]2O[C@H](C(=O)NCCc3ccccn3)CC[C@H]21 | 8.5% |

| SMILES | cytotoxicity at 10 µM |
| --- | --- |
| CC(C)(C)C(=O)N1C[C@H](c2ccsc2)[C@H]2CN(Cc3cccs3)CC[C@H]21 | 12.7% |
| CC(C)n1nc(Cn2cccc2)c2c1CN(Cc1ccoc1)C2 | 1.49% |
| Cc1ccc(CN2CC3(CCN(C(=O)c4cscn4)C3)C2)o1 | 5.28% |
| O=C(NCC1CC1)[C@H]1C[C@@H]2CCN(CCc3ccccc3)C[C@H]2O1 | -75.5% |
| CN(C)CCN1CCOCC2(CCCN(C(=O)c3ccccn3)C2)C1 (centres undefined) | 6.67% |
| CC(C)N1CC[C@H]2[C@H](C[C@@H](Cn3cccn3)N2c2nccs2)C1 | 3.28% |
| O=C(C1CCCC1)N1C[C@@H]2CCN(c3cccnc3)C[C@@H]2C1 | -78.4% |
| CO[C@@H]1CCN(Cc2nccs2)C[C@@H]1Cc1cccc(C)c1 | -71.8% |
| O=C(O)[C@]12CCCN(CC3CCOC3)C[C@H]1CN(c1ncccn1)C2 (some centres undefined) | -104% |
| Cc1noc(C)c1CN1Cc2cnn(C)c2C(COCC2CC2)C1 (centres undefined) | -76.5% |
| Cc1ccc(CN2CCCn3nnc(COCCN(C)C)c3C2)s1 | -114% |
| O=C(C[C@@H]1COC[C@H]2CN(Cc3cccnc3)C[C@@H]12)NCC1CC1 | 0.752% |
| COc1cccc(CN2CCc3nc4ccsc4c(=O)n3CC2)c1 | -26.5% |
| O=C(NC[C@]12COC[C@H]1CN(Cc1ccco1)C2)c1ccccc1 | -2.53% |
| CN(C)CCN1CCO[C@H]2CCN(C(=O)c3cccs3)CC[C@@H]21 | -8.32% |
| CC(C)CO[C@H]1CN(S(=O)(=O)c2cn(C)cn2)[C@@H]2CCCO[C@H]12 | -148% |
| Cc1cnc(N2CCC3(CC2)CN(c2ccsc2)C(=O)CO3)nc1 | 7.34% |
| CN(Cc1cccnc1)C[C@H]1OC[C@@H]2CCN(C(=O)C3CC3)C[C@@H]21 | -117% |
| c1cncc(COCc2cncc3c2CCN(Cc2ccoc2)C3)c1 | -109% |
| C=C1C(C)(C)[C@@H]2CC[C@]1(C(=O)N1CCC(n3cc(CO)nn3)CC1)C2 | -7.73% |
| CNC(=O)N1C[C@@H]2C[C@H](C(=O)Nc3cccnc3)[C@H](C1)O2 | -76.2% |
